Reference: ChEMBL document CHEMBL4033612, “The Bibenzyl Canniprene Inhibits the Production of Pro-Inflammatory Eicosanoids and Selectively Accumulates in Some Cannabis sativa Strains” (J Nat Prod, 2017)
The source made the active and inactive calls. The rule behind the calls is not given here.

Assays:
Prostaglandin E synthase = biological target: T1, Prostaglandin E synthase (Homo sapiens, UniProt O14684); experiment: (§1) Inhibition of mPGES-1 in interleukin-1 beta-stimulated human A549 cells microsomal membranes assessed as reduction in conversion of PGH2 to PGE2 pre-incubated for 15 mins followed by PGH2 substrate addition measured after 1 min by RP-HPLC method; type: cell-based
T1 sequence (O14684 whole entry): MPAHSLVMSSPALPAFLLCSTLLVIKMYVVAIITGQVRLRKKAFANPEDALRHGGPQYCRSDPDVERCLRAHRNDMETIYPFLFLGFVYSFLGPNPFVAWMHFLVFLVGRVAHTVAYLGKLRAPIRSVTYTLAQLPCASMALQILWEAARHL
Method in brief: (§2)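 A549 cells treated with 1 ng/mL IL-1β for 48 h, sonicated, and microsomes isolated at 174000g. Membranes were diluted in 0.1 M potassium phosphate pH 7.4 with 2.5 mM glutathione and given compound or vehicle for 15 min at 4 °C. PGH2 was added and the reaction ran 1 min at 4 °C, then was stopped with FeCl2/citric acid containing 11β-PGE2 internal standard. PGE2 was taken by SPE and measured by RP-HPLC. IC50 by linear interpolation.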

[1] = biological target: T2, Polyunsaturated fatty acid 5-lipoxygenase (Homo sapiens, UniProt P09917); experiment: (§3) Inhibition of human recombinant 5-lipoxygenase expressed in Escherichia coli MV1190 pre-incubated for 10 mins before arachidonic acid substrate addition and measured after 10 mins by RP-HPLC method
T2 sequence (P09917 whole entry): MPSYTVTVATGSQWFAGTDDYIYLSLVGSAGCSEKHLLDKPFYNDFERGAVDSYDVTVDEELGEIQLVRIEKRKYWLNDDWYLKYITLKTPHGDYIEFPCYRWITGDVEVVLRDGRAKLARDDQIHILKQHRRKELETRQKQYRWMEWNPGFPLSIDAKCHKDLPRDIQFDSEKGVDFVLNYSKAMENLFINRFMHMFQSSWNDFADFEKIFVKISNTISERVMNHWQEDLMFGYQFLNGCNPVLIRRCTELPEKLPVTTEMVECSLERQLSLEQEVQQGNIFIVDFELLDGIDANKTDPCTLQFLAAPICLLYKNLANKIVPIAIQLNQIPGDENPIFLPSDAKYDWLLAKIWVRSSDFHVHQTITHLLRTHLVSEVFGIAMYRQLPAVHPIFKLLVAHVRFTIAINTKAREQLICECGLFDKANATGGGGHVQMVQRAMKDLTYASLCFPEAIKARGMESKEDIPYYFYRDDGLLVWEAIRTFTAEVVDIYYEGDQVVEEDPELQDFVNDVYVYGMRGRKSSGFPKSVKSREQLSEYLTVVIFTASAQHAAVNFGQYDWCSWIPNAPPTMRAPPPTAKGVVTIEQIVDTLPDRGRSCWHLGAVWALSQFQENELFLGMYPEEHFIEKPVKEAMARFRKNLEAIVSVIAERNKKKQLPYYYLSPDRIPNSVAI
Method in brief: (§4)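 5-LO expressed at 27 °C in transformed E. coli, lysed, sonicated, spun at 40000g; supernatant partially purified on ATP-agarose and used at once. Enzyme diluted in ice-cold PBS with 1 mM EDTA and 1 mM ATP, preincubated with compound 10 min at 4 °C, warmed 30 s at 37 °C. Reaction started with 2 mM CaCl2 plus 20 μM AA, 10 min at 37 °C, stopped with methanol. Products analysed by RP-HPLC. IC50 by linear interpolation around 50% activity.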

[2] = biological target: T3, Prostaglandin E synthase (Homo sapiens) (UniProt O14684); experiment: Inhibition of mPGES-1 in interleukin-1 beta-stimulated human A549 cells microsomal membranes up to 10 uM assessed as reduction in conversion of PGH2 to PGE2 pre-incubated for 15 mins followed by PGH2 substrate addition measured after 1 min by RP-HPLC method; type: cell-based; method in brief: as §2
T3 sequence (whole entry): T1 sequence (O14684 whole entry)

[3] = biological target: T4, Polyunsaturated fatty acid 5-lipoxygenase (Homo sapiens) (UniProt P09917); experiment: Inhibition of human recombinant 5-lipoxygenase expressed in Escherichia coli MV1190 up to 10 uM pre-incubated for 10 mins before arachidonic acid substrate addition and measured after 10 mins by RP-HPLC method; method in brief: as §4
T4 sequence (whole entry): T2 sequence (P09917 whole entry)

[4] = biological target: T3, Prostaglandin E synthase (Homo sapiens); experiment: as §1; type: cell-based; method in brief: as §2
[5] = biological target: T4, Polyunsaturated fatty acid 5-lipoxygenase (Homo sapiens); experiment: as §3; method in brief: as §4

IC50 (Prostaglandin E synthase) [nM] | IC50 [1] [nM] | inhibition [2] | inhibition [3] | inhibition [4] | inhibition [5] | SMILES
1800 | 1300 | – | – | – | – | COc1cc(-c2cc(=O)c3c(O)c(C/C=C(\C)CCC=C(C)C)c(O)cc3o2)ccc1O
– | – | inactive | inactive | – | – | COc1cc(O)c2c(c1)CCC21CCC(O)CC1 (stereo not given)
– | 9300 | inactive | – | – | – | COc1cc(O)c2c(c1)CCC21C=CC(=O)CC1 (stereo not given)
10000 | 400 | – | – | Dose-dependent effect | Dose-dependent effect | COc1cc(O)cc(CCc2ccc(OC)c(O)c2CC=C(C)C)c1
